Source: paper PMC7340475 (Drug Design, Development and Therapy, 2020)
Where two headings read alike, the source gives them in different places. Blank lines part the entries; values can stand above or below the compound they belong to.

Columns and labels:
[1] = system: CHO cells; conditions: cited from earlier work
[2] = target: T1, α2A-AR (Homo sapiens, UniProt P08913); experiment: cAMP-Glo assay, forskolin induced cAMP accumulation in transfected COS-7 cells; assay type: cell-based
T1 sequence (P08913 1-465): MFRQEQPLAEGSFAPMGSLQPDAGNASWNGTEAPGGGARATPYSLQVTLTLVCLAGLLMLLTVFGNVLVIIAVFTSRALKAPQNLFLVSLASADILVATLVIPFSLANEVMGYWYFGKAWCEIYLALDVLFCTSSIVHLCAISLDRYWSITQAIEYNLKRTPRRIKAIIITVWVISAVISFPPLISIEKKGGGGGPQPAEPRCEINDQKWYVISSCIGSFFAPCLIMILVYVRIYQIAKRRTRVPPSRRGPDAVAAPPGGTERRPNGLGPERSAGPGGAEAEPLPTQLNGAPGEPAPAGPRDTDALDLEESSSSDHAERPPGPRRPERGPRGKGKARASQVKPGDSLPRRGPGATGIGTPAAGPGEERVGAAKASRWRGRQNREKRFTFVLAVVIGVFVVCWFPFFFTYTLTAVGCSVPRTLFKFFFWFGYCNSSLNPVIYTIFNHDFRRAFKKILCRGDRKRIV

[3] = target: T2, α2C-AR (Homo sapiens, UniProt P18825); experiment: Saturation binding assay of the radioligand; conditions: read-out: KD α2C-AR
T2 sequence (P18825 1-462): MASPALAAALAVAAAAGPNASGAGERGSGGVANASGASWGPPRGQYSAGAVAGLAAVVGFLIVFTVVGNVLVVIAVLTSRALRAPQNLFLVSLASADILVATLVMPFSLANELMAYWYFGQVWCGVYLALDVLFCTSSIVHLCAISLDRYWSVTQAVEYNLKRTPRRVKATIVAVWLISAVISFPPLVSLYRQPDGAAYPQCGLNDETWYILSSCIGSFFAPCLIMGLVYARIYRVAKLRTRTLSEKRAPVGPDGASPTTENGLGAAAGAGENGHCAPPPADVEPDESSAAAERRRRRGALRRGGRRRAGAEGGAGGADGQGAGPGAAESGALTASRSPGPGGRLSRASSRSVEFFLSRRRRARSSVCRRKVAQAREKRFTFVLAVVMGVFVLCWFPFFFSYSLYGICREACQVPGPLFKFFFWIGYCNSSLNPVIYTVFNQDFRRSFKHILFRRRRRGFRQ
Method in brief: (§1)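 Saturation binding used membranes from COS-7 cells transiently expressing each human α2-AR subtype. Membranes were incubated 1 h at room temperature with 0.1–10 nM [125I]-PIC in 50 mM Tris-HCl/120 mM sucrose. […] Reactions were stopped with PBS and filtered through GF/B. Radioactivity was counted and KD came from nonlinear regression.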

[4] = target: T1, α2A-AR; experiment: Saturation binding assay of the radioligand; conditions: read-out: KD α2A-AR
Method in brief: as §1

SMILES: CNC[C@H](O)c1ccc(O)c(O)c1 [epinephrine]
effect on cAMP production ([1]; from 10^−7 to 10^−6 M): increase | effect on cAMP production ([1]; from 10^−9 to 10^−8 M): inhibition

effect on the production of cAMP, compound alone ([2]; forskolin, no norepinephrine): did not have any effect
SMILES: Cc1ccc(N(CC2=NCCN2)c2cccc(O)c2)cc1 [phentolamine]

SMILES: Clc1cc(I)cc(Cl)c1NC1=NCCN1 [[^125I]-PIC, [^125I]-paraiodoclonidine]
Kd [3]: 0.802 ± 0.053 nM | Kd [4]: 0.209 ± 0.06 nM

effect on cAMP production ([2]; higher concentrations (10^−3-10^−7M)): stimulated the expression of cAMP | effect on cAMP production ([2]; lower concentrations (10^−10-10^−8M)): inhibited the production of cAMP
SMILES: NC[C@H](O)c1ccc(O)c(O)c1 [norepinephrine]
